Test results reported in ChEMBL document CHEMBL1125652, “Kynurenic acid derivatives. Structure-activity relationships for excitatory amino acid antagonism and identification of potent and selective antagonists at the glycine site on the N-methyl-D-aspartate receptor” (J Med Chem, 1991).
Active and inactive are the calls of the source. The calls are words filed in the database; no cut-off is given here.

How the values were obtained:
[1] = biological target: T1, Glutamate receptor ionotropic, kainate (Rattus norvegicus) (UniProt P22756+Q01812+P42260+P42264+Q63273); assay: Apparent dissociation constant of [3H]kainate from Ionotropic glutamate receptor ionotropic kainate was determined in rat cortical slice preparation
Outline: (§1)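 Rat cortical slice preparation; test compound antagonism of depolarizations evoked by agonists N-methyl-D-aspartic acid, quisqualic acid or kainic acid, expressed as apparent Kb.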

[2] = biological target: T2, Glutamate receptor ionotropic, AMPA (Rattus norvegicus) (UniProt P19491+P19492+P19493+P19490); assay: Apparent dissociation constant of [3H]AMPA from quisqualate receptor of rat cortical slices; format: protein-complex assay; outline: as §1
[3] = biological target: T3, Glutamate NMDA receptor (Rattus norvegicus) (UniProt P35439+Q00959+Q00960+Q00961+Q62645+Q8VHN2+Q9R1M7); assay: Apparent dissociation constant of [3H]glycine from N-methyl-D-aspartate glutamate receptor in rat cortical slice preparation expressed as log values.; outline: as §1
Glutamate NMDA receptor [4] = assay: Inhibition of [3H]glycine binding to glycine site of N-methyl-D-aspartate glutamate receptor in rat cortical membranes; format: cell membranes, Membrane
[5] = biological target: T2, Glutamate receptor ionotropic, AMPA (Rattus norvegicus); assay: Apparent dissociation constant of [3H]AMPA from Quisqualate receptor was determined in rat cortical slice preparation at 100 uM; Inactive; outline: as §1
[6] = biological target: T3, Glutamate NMDA receptor (Rattus norvegicus); assay: Apparent dissociation constant of [3H]-glycine from N-methyl-D-aspartate glutamate receptor in rat cortical slice preparation at 100 uM; Inactive; outline: as §1
[7] = biological target: Glutamate receptor ionotropic, kainate; assay: Inhibition of [3H]-kainic acid binding to kainate receptor of rat cortical membrane
[8] = biological target: Glutamate receptor ionotropic, AMPA (Rattus norvegicus, UniProt P19490+P19491+P19492+P19493); assay: Inhibition of [3H]-AMPA binding to AMPA receptor of rat cortical membrane
Glutamate NMDA receptor [9] = assay: Inhibition of [3H]-glutamate binding to N-methyl-D-aspartate glutamate receptor of rat cortical membranes; format: cell membranes, Membrane
[10] = biological target: T1, Glutamate receptor ionotropic, kainate (Rattus norvegicus); assay: Apparent dissociation constant of [3H]kainate from ionotropic glutamate receptor kainate of rat cortical slice at 100 uM; Inactive; format: protein-complex assay; outline: as §1
[11] = biological target: T3, Glutamate NMDA receptor (Rattus norvegicus); assay: Apparent dissociation constant of [3H]-glycine from N-methyl-D-aspartate glutamate receptor in rat cortical slice at 30 uM; Inactive; outline: as §1
[12] = biological target: T2, Glutamate receptor ionotropic, AMPA (Rattus norvegicus); assay: Apparent dissociation constant of [3H]-AMPA from Quisqualate receptor of rat cortical slice at 30 uM; Inactive; format: protein-complex assay; outline: as §1
[13] = biological target: T3, Glutamate NMDA receptor (Rattus norvegicus); assay: Apparent dissociation constant of [3H]glycine from N-methyl-D-aspartate glutamate receptor of rat cortical slices; format: protein-complex assay
Outline: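 Antagonism of NMDA-induced depolarizations in a rat cortical slice preparation, where endogenous glycine is present at supersaturating levels. Apparent Kb was obtained from dose ratios, with a dose ratio under 2 at a stated concentration reported as ">". Kb values are means of at least three experiments.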

[14] = biological target: T1, Glutamate receptor ionotropic, kainate (Rattus norvegicus); assay: Apparent dissociation constant for [3H]kainate from Ionotropic glutamate receptor kainate of rat cortical slices; format: protein-complex assay
Outline: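 Functional antagonism of kainate-induced depolarizations in rat cortical slices. Apparent Kb was obtained from dose ratios, with a dose ratio under 2 at a stated concentration reported as ">". Kb values are means of at least three experiments.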

Glutamate NMDA receptor [15] = assay: Inhibition of [3H]glycine binding to N-methyl-D-aspartate glutamate receptor of rat cortical membranes; format: cell membranes, Membrane
Outline: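 [3H]Glycine radioligand binding to rat cortical membranes. IC50 is the concentration inhibiting 50% of specific binding, taken from at least two experiments and given as the mean of two to four determinations (geometric mean).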

Row | Kb [1] [µM] | -Log 1/Kb [3] | IC50 (Glutamate NMDA receptor [4]) [µM] | Compound | also measured
1 | 55 | – | – | O=C(O)c1cc(O)c2cc(F)ccc2n1 | Kb [2]: 48 µM
2 | – | 4.46 | – | O=C(O)c1cc(O)c2c(C(F)(F)F)cccc2n1 | –
3 | – | – | > 100 | CC(C)c1ccc2c(O)cc(C(=O)O)nc2c1 | –
4 | – | – | 2.3 | Cc1cc2[nH]c(=O)c(=O)[nH]c2cc1C | –
5 | – | – | 6.8 | O=C(O)C(=O)Nc1cc(Cl)cc(Cl)c1 | Kb [5]: inactive
6 | – | 5.58 | 1.1 | Cc1cc(Br)cc2nc(C(=O)O)cc(O)c12 | –
7 | > 100 | – | – | CCc1ccc2nc(C(=O)O)cc(O)c2c1 | Kb [6]: inactive; Kb [2]: > 100 µM
8 | – | 3.82 | > 100 | CCc1ccc2c(O)cc(C(=O)O)nc2c1 | –
9 | – | 5.05 | 1.2 | Cc1cc(I)cc2nc(C(=O)O)cc(O)c12 | –
10 | 59 | – | – | Cc1ccc2nc(C(=O)O)cc(O)c2c1 | Kb [6]: inactive; Kb [2]: 66 µM
11 | – | 6 | 0.26 | CCc1cc(Cl)cc2nc(C(=O)O)cc(O)c12 | –
12 | 50 | 5.15 | 0.56 | O=C(O)c1cc(O)c2ccc(Cl)cc2n1 [7-CHLOROKYNURENIC ACID] | IC50 [7]: > 1000 µM; IC50 [8]: 153 µM; IC50 (Glutamate NMDA receptor [9]): 169 µM
13 | – | – | > 100 | Cn1c(C(=O)O)cc(=O)c2c(Cl)cc(Cl)cc21 | Kb [10]: inactive; Kb [6]: inactive; Kb [5]: inactive
14 | 30 | – | – | O=C(O)c1cc(O)c2cc(Br)ccc2n1 | Kb [2]: 28 µM
15 | 43 | – | – | CSc1ccc2nc(C(=O)O)cc(O)c2c1 | Kb [2]: 56 µM
16 | 19 | – | > 100 | O=C(O)c1cc(O)c2cc(Cl)ccc2n1 | IC50 [7]: > 300 µM; IC50 [8]: 41 µM; IC50 (Glutamate NMDA receptor [9]): > 300 µM
17 | 89 | – | – | O=C(O)c1cc(=O)c2ccccc2[nH]1 [TRANSTORINE] | IC50 [7]: > 1000 µM; IC50 [8]: 101 µM
18 | – | – | > 100 | O=C(O)c1cc(O)c2cccc(Cl)c2n1 | Kb [10]: inactive; Kb [6]: inactive; Kb [5]: inactive
19 | – | 5.12 | 0.63 | O=C(O)c1cc(O)c2c(I)cccc2n1 | –
20 | 86 | – | > 100 | COc1nc2cc(C)c(C)cc2nc1O | Kb [11]: inactive; Kb [12]: inactive
21 | – | 4.47 | 1.8 | Cc1ccc2c(O)cc(C(=O)O)nc2c1 | –
22 | – | – | > 100 | CCCCc1ccc2c(O)cc(C(=O)O)nc2c1 | –
23 | – | 4.11 | – | O=C(O)c1cc(O)c2ccc([N+](=O)[O-])cc2n1 | –
24 | – | 2.67 | – | CSc1ccc2c(O)cc(C(=O)O)nc2c1 | –

Row | Kb [1] [µM] | -Log 1/Kb [3] | IC50 (Glutamate NMDA receptor [4]) [µM] | Compound | also measured
25 | 9 | – | 3.1 | Oc1nc2cc(Cl)c(Cl)cc2nc1O [2,3-DIHYDROXY-6,7-DICHLOROQUINOXALINE] | –
26 | > 100 | – | 38.6 | Oc1nc2ccccc2nc1O | –
27 | – | 4.42 | 4.9 | CCc1cc(Cl)c2c(O)cc(C(=O)O)nc2c1 | –
28 | 26 | – | – | Oc1nc2ccc(Cl)cc2nc1O | –
29 | 27 | – | – | Cc1cc2nc(O)c(O)nc2cc1C | –
30 | – | 4.33 | 3.6 | O=C(O)c1cc(O)c2ccc(I)cc2n1 | –
31 | – | – | – | O=[N+]([O-])c1cc2nc(O)c(O)nc2cc1[N+](=O)[O-] | Kb [13]: 5.3 µM; Kb [14]: 1290 nM
32 | – | 3.4 | – | CCCc1cccc2nc(C(=O)O)cc(O)c12 | –
33 | – | 5.8 | 0.086 | O=C(O)c1cc(O)c2c(Br)cc(Br)cc2n1 | –
34 | 14 | – | 2.4 | O=C(O)c1cc(O)c2c(Cl)c(Cl)c(Cl)cc2n1 | –
35 | – | – | > 100 | O=C(O)c1cc(O)c2c(C(F)(F)F)cc(C(F)(F)F)cc2n1 | –
36 | – | – | 8.4 | O=c1[nH]c2ccc(Cl)cc2[nH]c1=O | –
37 | – | 4.68 | 2.1 | Cc1cccc2nc(C(=O)O)cc(O)c12 | –
38 | 49 | – | – | O=C(O)c1cc(O)c2cc([N+](=O)[O-])ccc2n1 | Kb [6]: inactive; Kb [2]: 52 µM
39 | > 100 | – | 56.3 | Oc1nc2cccc(Cl)c2nc1O | –
40 | – | 4.5 | – | O=C(O)c1cc(O)c2ccc(F)cc2n1 | –
41 | – | 5.68 | 0.82 | Cc1cc(Br)c2c(O)cc(C(=O)O)nc2c1 | –
42 | – | – | > 100 | C=Cc1cccc2nc(C(=O)O)cc(O)c12 | –
43 | – | 6.4 | 0.032 | O=C(O)c1cc(O)c2c(I)cc(Cl)cc2n1 | –
44 | – | 6 | 0.27 | Cc1cc(I)c2c(O)cc(C(=O)O)nc2c1 | –
45 | – | 4.72 | 3.2 | CCc1cc(Br)c2c(O)cc(C(=O)O)nc2c1 | –
46 | > 100 | – | – | O=C(O)c1cc(O)c2cc(C(F)(F)F)ccc2n1 | Kb [6]: inactive; Kb [2]: > 100 µM
47 | – | – | > 100 | Cc1cc2c(cc1C)n(C)c(=O)c(=O)n2C | –
48 | – | 5.75 | 0.066 | CCc1cc(Br)cc2nc(C(=O)O)cc(O)c12 | –

Row | Kb [1] [µM] | -Log 1/Kb [3] | IC50 (Glutamate NMDA receptor [4]) [µM] | Compound | also measured
49 | – | – | > 100 | CCCc1ccc2c(O)cc(C(=O)O)nc2c1 | –
50 | 4.6 | – | 8.3 | O=[N+]([O-])c1ccc2nc(O)c(O)nc2c1 | –
51 | – | 3.31 | > 100 | CCCCc1cccc2nc(C(=O)O)cc(O)c12 | –
52 | – | – | 49 | O=C(O)CNc1cc(Cl)cc(Cl)c1 | Kb [5]: inactive
53 | 32 | – | – | COc1ccc2nc(C(=O)O)cc(O)c2c1 | Kb [6]: inactive; Kb [2]: 87 µM
54 | – | 4.7 | – | O=C(O)c1cc(O)c2c(Br)cccc2n1 | –
55 | 22 | – | 3.4 | Oc1nc2cc(Cl)cc(Cl)c2nc1O | –
56 | – | – | > 100 | O=C(O)c1cc(O)c2c([N+](=O)[O-])cc([N+](=O)[O-])cc2n1 | –
57 | > 100 | 4.43 | 5.2 | O=C(O)c1cc(O)c2c(Cl)cccc2n1 | –
58 | – | 5.1 | 0.85 | O=C(O)c1cc(O)c2ccc(Br)cc2n1 | –
59 | – | 5 | 0.65 | O=C(O)c1cc(O)c2c(Cl)cc(I)cc2n1 | –
60 | – | – | > 100 | COc1ccc2c(O)cc(C(=O)O)nc2c1 | –
61 | – | – | > 100 | COc1nc2cc(C)c(C)cc2nc1OC | –
62 | – | – | – | O=c1[nH]c2cc([N+](=O)[O-])c([N+](=O)[O-])cc2[nH]c1=O [DNQX] | IC50 (Glutamate NMDA receptor [15]): 4.5 µM
63 | – | 5.16 | 0.54 | Cc1cc(C)c2c(O)cc(C(=O)O)nc2c1 | –
64 | – | 3.58 | > 100 | C=Cc1ccc2c(O)cc(C(=O)O)nc2c1 | –
65 | – | 5.26 | 4.8 | CCc1cccc2nc(C(=O)O)cc(O)c12 | –
66 | 47 | – | 6.6 | Cc1cc2[nH]c(=O)c(=O)n(C)c2cc1C | –
67 | – | – | 100 | COc1cc(C(=O)O)nc2cc(Cl)cc(Cl)c12 | Kb [10]: inactive; Kb [6]: inactive; Kb [5]: inactive
68 | – | – | 5.6 | O=C(O)c1nc2cc(Cl)ccc2[nH]1 | –
69 | 37 | – | – | O=C(O)c1cc(O)c2cc(I)ccc2n1 | Kb [2]: 56 µM
70 | – | 4.39 | – | O=C(O)c1cc(O)c2c(F)cccc2n1 | –
71 | > 30 | – | 0.2 | O=C(O)c1cc(O)c2c(Cl)cc(Cl)cc2n1 | IC50 [7]: > 300 µM; IC50 (Glutamate NMDA receptor [9]): > 100 µM
72 | – | 3.52 | – | O=C(O)c1cc(O)c2ccc(C(F)(F)F)cc2n1 | –
